Measured values taken from ChEMBL document CHEMBL1122082, “Alkaline phosphatase inhibition by a series of pyrido[2,1-b]quinazolines: A possible relationship with cromolyn-like antiallergy activity” (J Med Chem, 1982).
Activity calls are given as the source filed them. The rule behind the calls is not given here.

Legend:
Rattus norvegicus [1] = experiment: Percent inhibition of rat passive cutaneous anaphylaxis model after intravenous administration of the 0.5 mg/kg; type: functional
Outline: (§1)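 Antiserum dilutions were injected intradermally on the back. 48 h later rats got an i.v. challenge of 1 mg ovalbumin with 0.25% Evans blue in 1 mL saline, with compound dissolved in it, using slight-excess NaHCO3 if needed.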

Rattus norvegicus [2] = organism: Rattus norvegicus; experiment: Dose required for 50% inhibition of rat passive cutaneous anaphylaxis model; type: functional; outline: as §1
Rattus norvegicus [3] = experiment: Percent inhibition of rat passive cutaneous anaphylaxis model after intravenous administration of the 0.5 mg/kg; IA is Inactive; type: functional, organism-based; design: dose 0.5 mg/kg; details: at 0.5 mg/kg; outline: as §1

O=c1c2cc3ccccc3cc2nc2ccc(-c3nn[nH]n3)cn12
inhibition in vivo at 0.5 mg/kg (Rattus norvegicus [1]): 100%

Cc1ccc2nc3ccc(-c4nn[nH]n4)cn3c(=O)c2c1
inhibition in vivo at 0.5 mg/kg (Rattus norvegicus [1]): 100%

O=C(O)c1ccc2nc3ccc(O)cc3c(=O)n2c1
ED50 (Rattus norvegicus [2]): 0.05 mg/kg

COc1ccc2nc3ccc(C(=O)O)cn3c(=O)c2c1
ED50 (Rattus norvegicus [2]): 0.05 mg/kg

O=C(O)c1ccn2c(=O)c3ccccc3nc2c1
inhibition in vivo at 0.5 mg/kg (Rattus norvegicus [1]): 26%

COc1cc2nc3ccc(-c4nn[nH]n4)cn3c(=O)c2cc1OC
inhibition in vivo at 0.5 mg/kg (Rattus norvegicus [1]): 100%

O=C(O)c1ccc2nccc(=O)n2c1
inhibition (Rattus norvegicus [3]): inactive

COc1cc2nc3ccc(C(=O)O)cn3c(=O)c2cc1OC
ED50 (Rattus norvegicus [2]): 0.05 mg/kg

COc1ccc2nc3ccc(-c4nn[nH]n4)cn3c(=O)c2c1
ED50 (Rattus norvegicus [2]): 0.03 mg/kg

O=C(O)c1cccn2c(=O)c3ccccc3nc12
inhibition (Rattus norvegicus [3]): inactive

O=C(O)c1ccc2nc3cc4ccccc4cc3c(=O)n2c1
ED50 (Rattus norvegicus [2]): 0.1 mg/kg

O=C(O)C1=CN2CC3=C(CCCC3)N=C2C=C1
inhibition (Rattus norvegicus [3]): inactive

O=C(O)c1ccc2nc3ccccc3c(=O)n2c1
ED50 (Rattus norvegicus [2]): 0.5 mg/kg

Cc1ccc2nc3ccc(C(=O)O)cn3c(=O)c2c1
ED50 (Rattus norvegicus [2]): 0.05 mg/kg

COc1ccc2c(=O)n3cc(-c4nn[nH]n4)ccc3nc2c1
ED50 (Rattus norvegicus [2]): 0.5 mg/kg

O=c1c2ccccc2nc2ccc(-c3nn[nH]n3)cn12
inhibition in vivo at 0.5 mg/kg (Rattus norvegicus [1]): 68%

O=C(O)c1cccn2c(=O)c3cc4ccccc4cc3nc12
inhibition (Rattus norvegicus [3]): inactive
